pIC50: −log10 of the molar value.
Tests used:
[1] = biological target: T1, 17-beta-hydroxysteroid dehydrogenase type 1 (Homo sapiens, UniProt P14061); assay: Inhibition of human placenta cytosolic 17betaHSD1 using [3H]E1 as substrate after 10 mins by radioflow detection assay
T1 sequence (P14061 whole entry): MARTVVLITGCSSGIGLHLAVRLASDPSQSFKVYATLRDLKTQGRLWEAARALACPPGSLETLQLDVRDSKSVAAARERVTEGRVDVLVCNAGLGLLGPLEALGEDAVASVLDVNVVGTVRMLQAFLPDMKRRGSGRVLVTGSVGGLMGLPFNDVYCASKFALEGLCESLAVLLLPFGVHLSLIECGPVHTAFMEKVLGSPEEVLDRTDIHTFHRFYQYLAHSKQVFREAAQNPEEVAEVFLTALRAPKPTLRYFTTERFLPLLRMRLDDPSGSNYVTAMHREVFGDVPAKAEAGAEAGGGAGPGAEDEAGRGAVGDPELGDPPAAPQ
Outline: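 Cytosolic 17β-HSD1 from fresh human placenta, obtained by ammonium sulfate precipitation. Incubated at 37 °C in 50 mM phosphate buffer with 20% glycerol and EDTA, with NADH 500 μM and compound (DMSO 1% final). Started with unlabeled + [3H]-E1 (500 nM final), stopped after 10 min with HgCl2, ether-extracted. E1/E2 quantified by radioflow HPLC as % conversion. At least three independent experiments.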

Callithrix jacchus [2] = species: Callithrix jacchus; assay: Inhibition of mormoset placenta microsomal 17betaHSD2 using [3H]E2 as substrate at 50 nM after 20 mins by radioflow detection assay
[3] = biological target: T2, Estrogen receptor (Homo sapiens) (UniProt P03372); assay: Relative binding affinity to human recombinant ERalpha receptor using [3H]E2 as substrate after 1 hr by liquid scintillation counting relative to E2
T2 sequence (whole entry): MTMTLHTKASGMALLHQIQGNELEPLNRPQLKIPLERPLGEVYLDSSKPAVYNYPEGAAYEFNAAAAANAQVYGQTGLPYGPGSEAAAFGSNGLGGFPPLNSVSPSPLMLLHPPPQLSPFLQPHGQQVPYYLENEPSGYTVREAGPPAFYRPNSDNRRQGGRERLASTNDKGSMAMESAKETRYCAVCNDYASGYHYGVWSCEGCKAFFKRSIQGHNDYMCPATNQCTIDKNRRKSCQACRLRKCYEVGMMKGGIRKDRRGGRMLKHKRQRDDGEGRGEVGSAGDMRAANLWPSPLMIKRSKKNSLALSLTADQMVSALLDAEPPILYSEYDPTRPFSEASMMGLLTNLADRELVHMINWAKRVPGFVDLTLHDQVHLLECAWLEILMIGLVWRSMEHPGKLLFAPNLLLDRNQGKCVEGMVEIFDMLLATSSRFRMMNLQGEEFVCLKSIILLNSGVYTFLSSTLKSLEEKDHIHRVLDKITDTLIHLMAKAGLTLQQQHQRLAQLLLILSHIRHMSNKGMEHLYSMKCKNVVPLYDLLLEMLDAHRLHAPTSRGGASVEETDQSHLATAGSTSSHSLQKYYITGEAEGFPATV
Outline: (§1)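 Recombinant human ERα or ERβ (0.25 pmol) incubated 1 h at rt with [3H]-E2 (10 nM) and compound in DMSO (5% final). Nonspecific binding defined with diethylstilbestrol 10 μM. Bound complex captured on hydroxyapatite, washed, resuspended in ethanol, counted by liquid scintillation. Concentrations displacing 50% of bound label compared with E2, which is set at 100%.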

[4] = biological target: T3, 17-beta-hydroxysteroid dehydrogenase type 2 (Homo sapiens, UniProt P37059); assay: Inhibition of human placenta microsomal 17betaHSD2 using [3H]E2 as substrate after 20 mins by radioflow detection assay
T3 sequence (P37059 whole entry): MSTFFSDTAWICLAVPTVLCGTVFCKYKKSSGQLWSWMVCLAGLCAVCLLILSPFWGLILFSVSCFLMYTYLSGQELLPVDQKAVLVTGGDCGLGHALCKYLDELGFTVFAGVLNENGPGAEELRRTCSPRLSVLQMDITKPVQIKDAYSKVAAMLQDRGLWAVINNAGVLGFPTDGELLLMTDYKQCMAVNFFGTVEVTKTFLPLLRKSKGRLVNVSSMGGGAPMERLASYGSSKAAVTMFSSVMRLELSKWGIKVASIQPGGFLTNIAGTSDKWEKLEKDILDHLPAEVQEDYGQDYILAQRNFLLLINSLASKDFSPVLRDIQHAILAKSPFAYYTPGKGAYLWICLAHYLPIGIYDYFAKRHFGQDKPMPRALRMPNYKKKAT
Outline: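 Microsomal (pellet) fraction of fresh human placenta incubated with NAD+ 1500 μM, compound, and unlabeled + [3H]-E2 (500 nM final) for 20 min at 37 °C. Stopped with 1 mM HgCl2, ether-extracted. Steroids separated by HPLC with radioflow detection, conversion computed. Mean of three determinations.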

[5] = biological target: Estrogen receptor beta (Homo sapiens) (UniProt Q92731); assay: Relative binding affinity to human recombinant ERbeta receptor using [3H]E2 as substrate after 1 hr by liquid scintillation counting relative to E2; outline: as §1
Sequence of Estrogen receptor beta (Homo sapiens) (Q92731 whole entry): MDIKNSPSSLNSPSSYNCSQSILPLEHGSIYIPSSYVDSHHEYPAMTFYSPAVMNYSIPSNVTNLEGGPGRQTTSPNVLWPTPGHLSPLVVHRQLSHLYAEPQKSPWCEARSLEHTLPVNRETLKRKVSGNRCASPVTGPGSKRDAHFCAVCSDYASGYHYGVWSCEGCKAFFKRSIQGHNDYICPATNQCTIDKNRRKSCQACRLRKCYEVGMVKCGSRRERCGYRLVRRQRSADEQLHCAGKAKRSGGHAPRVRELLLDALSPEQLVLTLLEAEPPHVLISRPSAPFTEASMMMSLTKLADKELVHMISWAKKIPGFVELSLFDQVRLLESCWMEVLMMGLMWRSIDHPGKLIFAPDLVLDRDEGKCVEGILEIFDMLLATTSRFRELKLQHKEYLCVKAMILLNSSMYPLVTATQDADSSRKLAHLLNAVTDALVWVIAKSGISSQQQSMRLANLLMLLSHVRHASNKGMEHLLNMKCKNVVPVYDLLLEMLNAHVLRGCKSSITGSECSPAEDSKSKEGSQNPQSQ

[6] = biological target: T1, 17-beta-hydroxysteroid dehydrogenase type 1; assay: Inhibition of 17betaHSD1 in human T47D cells using [3H]E1 as substrate incubated for 30 mins prior to substrate addition measured after 30 mins by radioflow detection assay; assay type: cell-based
Outline: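 T47D cells kept in RPMI 1640 with 10% FCS, glutamine, insulin-zinc, pyruvate, antibiotics. Seeded at 5 × 10^5 cells/well in DMEM with FCS, switched to serum-free DMEM after 24 h. Compound added in DMSO (1% final), 30 min preincubation at 37 °C, 5% CO2. Then unlabeled + [3H]-E1 (50 nM final) for 30 min. Steroids extracted into diethylether. Mean of three determinations.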

Callithrix jacchus [7] = species: Callithrix jacchus; assay: Inhibition of mormoset placenta cytosolic 17betaHSD1 using [3H]E1 as substrate at 50 nM after 10 mins by radioflow detection assay
[8] = biological target: T4, 17-beta-hydroxysteroid dehydrogenase type 1 (Homo sapiens) (UniProt P14061); assay: Inhibition of human placenta cytosolic 17betaHSD1 using [3H]E1 as substrate at 10 nM after 10 mins by radioflow detection assay
T4 sequence (whole entry): T1 sequence (P14061 whole entry)

## Cc1ccccc1S(=O)(=O)Nc1cccc(-c2c(O)ccc3cc(-c4cccc(O)c4)ccc23)c1
[1]
  pIC50: 7.51
Callithrix jacchus [2]
  inhibition: < 10%
[3]
  RBA: < 0.1%
[4]
  pIC50: 6.73
[5]
  RBA: < 0.1%
[6]
  pIC50: 6.28
Callithrix jacchus [7]
  inhibition: 20%

## O=[N+]([O-])c1ccc(S(=O)(=O)Nc2cccc(-c3c(O)ccc4cc(-c5cccc(O)c5)ccc34)c2)c([N+](=O)[O-])c1
[1]
  pIC50: 6.16
Callithrix jacchus [2]
  inhibition: 36%
[3]
  RBA: < 0.1%
[4]
  pIC50: 6.43
[5]
  RBA: < 0.1%
Callithrix jacchus [7]
  inhibition: 16%

## O=[N+]([O-])c1cccc(S(=O)(=O)Nc2cccc(-c3c(O)ccc4cc(-c5cccc(O)c5)ccc34)c2)c1
[1]
  pIC50: 7.70
Callithrix jacchus [2]
  inhibition: 17%
[3]
  RBA: < 0.1%
[4]
  pIC50: 6.43
[8]
  inhibition: > 30%
[5]
  RBA: < 0.1%
[6]
  pIC50: 6.40
Callithrix jacchus [7]
  inhibition: 16%

## O=S(=O)(Nc1cccc(-c2c(O)ccc3cc(-c4cccc(O)c4)ccc23)c1)c1ccc2ncccc2c1
[1]
  pIC50: 7.04
Callithrix jacchus [2]
  inhibition: 13%
[3]
  RBA: < 0.1%
[4]
  pIC50: 6.27
[8]
  inhibition: > 30%
[5]
  RBA: < 0.1%
[6]
  pIC50: 6.30
Callithrix jacchus [7]
  inhibition: 38%

## Cc1ccc(S(=O)(=O)Nc2cccc(-c3c(O)ccc4cc(-c5cccc(O)c5)ccc34)c2)cc1
[1]
  pIC50: 7.46
Callithrix jacchus [2]
  inhibition: 11%
[3]
  RBA: < 0.1%
[4]
  pIC50: 6.44
[5]
  RBA: < 0.1%
[6]
  pIC50: 6.20
Callithrix jacchus [7]
  inhibition: < 10%

## N#Cc1cccc(S(=O)(=O)Nc2cccc(-c3c(O)ccc4cc(-c5cccc(O)c5)ccc34)c2)c1
[1]
  pIC50: 7.52
Callithrix jacchus [2]
  inhibition: < 10%
[3]
  RBA: < 0.1%
[4]
  pIC50: 6.22
[8]
  inhibition: > 30%
[5]
  RBA: < 0.1%
[6]
  pIC50: 6.40
Callithrix jacchus [7]
  inhibition: 11%

## O=S(=O)(Nc1cccc(-c2c(O)ccc3cc(-c4cccc(O)c4)ccc23)c1)c1ccc(O)cc1
[1]
  pIC50: 7.72
Callithrix jacchus [2]
  inhibition: 30%
[3]
  RBA: < 0.1%
[4]
  pIC50: 6.45
[5]
  RBA: < 0.1%
[6]
  pIC50: 6.00
Callithrix jacchus [7]
  inhibition: < 10%

## Cc1cccc(S(=O)(=O)Nc2cccc(-c3c(O)ccc4cc(-c5cccc(O)c5)ccc34)c2)c1
[1]
  pIC50: 7.48
Callithrix jacchus [2]
  inhibition: 11%
[3]
  RBA: < 0.1%
[4]
  pIC50: 6.35
[5]
  RBA: < 0.1%
[6]
  pIC50: 6.36
Callithrix jacchus [7]
  inhibition: < 10%

## CC(=O)Nc1ccc(S(=O)(=O)Nc2cccc(-c3c(O)ccc4cc(-c5cccc(O)c5)ccc34)c2)cc1
[1]
  pIC50: 7.92
Callithrix jacchus [2]
  inhibition: < 10%
[3]
  RBA: < 0.1%
[4]
  pIC50: 6.39
[5]
  RBA: < 0.1%
[6]
  pIC50: 6.62
Callithrix jacchus [7]
  inhibition: 31%

## O=[N+]([O-])c1ccccc1S(=O)(=O)Nc1cccc(-c2c(O)ccc3cc(-c4cccc(O)c4)ccc23)c1
[1]
  pIC50: 7.77
Callithrix jacchus [2]
  inhibition: 21%
[3]
  RBA: < 0.1%
[4]
  pIC50: 6.62
[8]
  inhibition: > 30%
[5]
  RBA: < 0.1%
[6]
  pIC50: 6.34
Callithrix jacchus [7]
  inhibition: < 10%

## O=S(=O)(c1ccccc1)n1ccc2ccc(-c3c(O)ccc4cc(-c5cccc(O)c5)ccc34)cc21
[1]
  pIC50: 6.28
Callithrix jacchus [2]
  inhibition: 12%
[4]
  pIC50: 6.00
Callithrix jacchus [7]
  inhibition: 14%

## O=S(=O)(Nc1cccc(-c2c(O)ccc3cc(-c4cccc(O)c4)ccc23)c1)c1ccccc1F
[1]
  pIC50: 7.54
Callithrix jacchus [2]
  inhibition: < 10%
[3]
  RBA: < 0.1%
[4]
  pIC50: 6.13
[5]
  RBA: < 0.1%
[6]
  pIC50: 6.37
Callithrix jacchus [7]
  inhibition: 19%

## O=S(=O)(Nc1cccc(-c2c(O)ccc3cc(-c4cccc(O)c4)ccc23)c1)c1cccc(F)c1
[1]
  pIC50: 7.66
Callithrix jacchus [2]
  inhibition: 33%
[3]
  RBA: < 0.1%
[4]
  pIC50: 6.40
[8]
  inhibition: > 30%
[5]
  RBA: < 0.1%
[6]
  pIC50: 6.34
Callithrix jacchus [7]
  inhibition: < 10%

## N#Cc1ccc(S(=O)(=O)Nc2cccc(-c3c(O)ccc4cc(-c5cccc(O)c5)ccc34)c2)cc1
[1]
  pIC50: 7.60
Callithrix jacchus [2]
  inhibition: 30%
[3]
  RBA: < 0.1%
[4]
  pIC50: 6.08
[5]
  RBA: < 0.1%
[6]
  pIC50: 6.26
Callithrix jacchus [7]
  inhibition: 25%

## O=S(=O)(Nc1cccc(-c2c(O)ccc3cc(-c4cccc(O)c4)ccc23)c1)c1ccc(F)cc1
[1]
  pIC50: 7.28
Callithrix jacchus [2]
  inhibition: 20%
[3]
  RBA: < 0.1%
[4]
  pIC50: 6.08
[5]
  RBA: < 0.1%
[6]
  pIC50: 6.20
Callithrix jacchus [7]
  inhibition: 24%

## O=S(=O)(Nc1cccc(-c2c(O)ccc3cc(-c4cccc(O)c4)ccc23)c1)c1cccs1
[1]
  pIC50: 7.55
Callithrix jacchus [2]
  inhibition: 18%
[3]
  RBA: < 0.1%
[4]
  pIC50: 5.96
[8]
  inhibition: > 30%
[5]
  RBA: < 0.1%
[6]
  pIC50: 6.50
Callithrix jacchus [7]
  inhibition: 25%

## O=S(=O)(Nc1cccc(-c2c(O)ccc3cc(-c4cccc(O)c4)ccc23)c1)c1ccc(Br)cc1OC(F)(F)F
[1]
  pIC50: 7.13
Callithrix jacchus [2]
  inhibition: < 10%
[3]
  RBA: < 0.1%
[4]
  pIC50: 6.67
[8]
  inhibition: > 30%
[5]
  RBA: < 0.1%
Callithrix jacchus [7]
  inhibition: < 10%

## O=S(=O)(Nc1cccc(-c2c(O)ccc3cc(-c4cccc(O)c4)ccc23)c1)c1cc(F)c(Br)cc1F
[1]
  pIC50: 7.34
Callithrix jacchus [2]
  inhibition: 17%
[3]
  RBA: < 0.1%
[4]
  pIC50: 6.65
[8]
  inhibition: > 30%
[5]
  RBA: < 0.1%
[6]
  pIC50: 6.19
Callithrix jacchus [7]
  inhibition: 14%

## O=S(=O)(c1ccccc1)n1ccc2c(-c3c(O)ccc4cc(-c5cccc(O)c5)ccc34)cccc21
[1]
  pIC50: 7.49
Callithrix jacchus [2]
  inhibition: 43%
[3]
  RBA: < 0.1%
[4]
  pIC50: 6.41
[5]
  RBA: < 0.1%
[6]
  pIC50: 5.96
Callithrix jacchus [7]
  inhibition: 79%

## O=[N+]([O-])c1ccc(S(=O)(=O)Nc2cccc(-c3c(O)ccc4cc(-c5cccc(O)c5)ccc34)c2)cc1
[1]
  pIC50: 7.31
Callithrix jacchus [2]
  inhibition: 13%
[3]
  RBA: < 0.1%
[4]
  pIC50: 5.98
[8]
  inhibition: > 30%
[5]
  RBA: < 0.1%
[6]
  pIC50: 6.12
Callithrix jacchus [7]
  inhibition: 28%

From ChEMBL document CHEMBL2040729, “Lead optimization of 17β-HSD1 inhibitors of the (hydroxyphenyl)naphthol sulfonamide type for the treatment of endometriosis” (J Med Chem, 2012)
